Only some compounds are listed: those with a hit (about 1.7% of all), similar ones and a draw of the others.
PREPL inh: inhibitors of human prolyl oligopeptidase-like enzyme PREPL | Q4J6C6 | recombinant PREPL, fluorescence polarization activity-based probe | inhibition, % at 5.96 µM | 0.68% of 320,000 active; in the data active means inhibition above about 43%;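 further: 0% = enzyme with DMSO and 100% = wells lacking enzyme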
EBNA-1 inhibitor: blocks EBNA-1 binding to DNA | EBNA-1 DNA binding, fluorescence polarization | inhibition, % at 14.8 µM | AID 1950 | 0.34% of 300,000 active; in the data active means inhibition above about 28%
UBC13 inh: human UBC13 polyubiquitination inhibition; P61088; 0.47% of 330,000 active; inhibition, % at 20 µM; UBC13 polyubiquitin chain formation, TR-FRET; in the data active means inhibition above about 45%, passing the limit was not always enough
ZTA DNA inh: counter-screen for EBNA-1 inhibitors: inhibitors of Epstein-Barr virus ZTA; P03206; inhibition, % at 11 µM; 0.15% of 320,000 active; ZTA-DNA binding, fluorescence polarization; AID 2234; in the data active means inhibition above about 33%
Apaf1 inhib: blocks human Apaf-1 apoptosome activity; reconstituted apoptosome caspase-3 activity, DEVD-Rh110 fluorescence; O14727; inhibition, % at 20 µM; AID 489030; 0.71% of 330,000 active; active means inhibition of at least 40% at 20 µM;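 further: plate controls were DMSO wells for no effect and DEVD-CHO caspase inhibitor wells for full effect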
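Material: cell-free apoptosome with Apaf-1, procaspase-3 and caspase-9; Buffer or medium: Hepes pH 7.5 with detergent and BSA; Reagent: cytochrome c trigger plus (Z-DEVD)2-Rh110 caspase-3 substrate; Times: compound with Apaf-1, dATP, procaspase-3 30 min, then 50 min reaction, room temperature; Technique: Rh110 fluorescence intensity.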
Casp3 counter: counter-screen for UBC13 inhibitors: human caspase-3 inhibition; 4% of 1,400 active; inhibition, % at 20 µM; shares compounds with UBC13 inh; AID 488856; Recombinant caspase-3, Caspase-Glo 3/7 luminescence, 60 min;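 active means mean inhibition across replicates above about 26%, limit read from the data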;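 further: plate controls were DMSO with caspase-3 for no effect and DMSO wells lacking enzyme for full effect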
UBC13 confirm: human UBC13 polyubiquitin inhibition, confirmed | shares compounds with UBC13 inh | UBC13 polyubiquitination, TR-FRET, biochemical | inhibition, % at 10 µM | 68% of 1,400 active; in the data active means inhibition above about 45%
Apaf-1 inh conf: Apaf-1 inhibition, single-dose confirmed; 25% of 1,800 active; reconstituted apoptosome, caspase-3 DEVD-Rh110 fluorescence; inhibition, % at 20 µM; shares compounds with Apaf1 inhib;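 active means mean inhibition of at least 40% at 20 µM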;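 further: plate controls were DMSO wells for no effect and DEVD-CHO caspase inhibitor control wells for full effect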
Rh110 quench: counter-screen for Apaf-1 inhibitors: fluorescence interference; shares compounds with Apaf1 inhib; Rh110 fluorescence interference, quenched caspase reaction; activation (fluorescence interference), % at 20 µM; 1,800 tested, under 10 active;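 active means signal rise of 40% or more at 20 µM, treated as a fluorescence artifact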
Apaf1 inh interf: counter-screen for Apaf-1 inhibitors: fluorescence interference, dose response; shares compounds with Apaf1 inhib; fluorescence interference counterscreen, Apaf-1 assay format; IC50, µM; 460 tested, under 10 active; AID 588538; call rule not given here
* hit, by the source's call.

For CCCNC(=O)N1[C@H]2CC[C@@H]1C(C(=O)OC)=C(c1ccc(Cl)c(C(F)(F)F)c1)C2 the results were PREPL inh 7, UBC13 inh -6, ZTA DNA inh -7 and Apaf1 inhib 13.
`COc1ccc(/C=N/N=C(/N)N[N+](=O)[O-])c(OC)c1` gave PREPL inh 2, EBNA-1 inhibitor -11, UBC13 inh -10, ZTA DNA inh -12 and Apaf1 inhib -11.
For CC(=O)N1N=C(c2c(O)n(C)c(=O)n(C)c2=O)CC1c1ccccc1 (centres undefined) the results were PREPL inh 0, EBNA-1 inhibitor 3, UBC13 inh 51*, ZTA DNA inh 5, Apaf1 inhib -15, Casp3 counter 2 and UBC13 confirm 22.
For Cc1ccc2c(c1)C1CN(C)CCC1N2C(=O)/C(C#N)=C/c1ccc2c(c1)OCO2 (centres undefined) the results were PREPL inh 1, EBNA-1 inhibitor 7, UBC13 inh 46*, ZTA DNA inh 9, Apaf1 inhib -10, Casp3 counter 1 and UBC13 confirm 56*.
Screening CN1[C@@H]2CC[C@H]1CC(OC1c3ccccc3CCc3ccccc31)C2 (some centres undefined) returned PREPL inh 22, EBNA-1 inhibitor -3, UBC13 inh 58*, ZTA DNA inh -5, Apaf1 inhib 23, Casp3 counter -2 and UBC13 confirm 37.
For Cc1c2ccncc2c(C)c2c1[nH]c1ccccc12 the results were PREPL inh 28, EBNA-1 inhibitor -6, UBC13 inh 39, ZTA DNA inh 5, Apaf1 inhib 67*, Apaf-1 inh conf 37 and Rh110 quench 12.
Ic1ccccc1CN[C@@H]1C2CCN(CC2)[C@@H]1C(c1ccccc1)c1ccccc1 was read as PREPL inh 42, EBNA-1 inhibitor 0, UBC13 inh 49*, ZTA DNA inh 4, Apaf1 inhib 50*, Casp3 counter -3, UBC13 confirm 28, Apaf-1 inh conf 13 and Rh110 quench 5.
For CC(C)N1CC=C(c2c[nH]c3ccccc23)CC1 the results were PREPL inh -28, EBNA-1 inhibitor -1, UBC13 inh -21, ZTA DNA inh 8 and Apaf1 inhib 1.
`COc1ccc(CNCCc2cccc(F)c2)c2ccccc12` gave UBC13 inh 6 and Apaf1 inhib 8.
Screening O=c1c2cc(Br)ccc2[nH]c(=S)n1-c1ccccc1 returned PREPL inh 3, EBNA-1 inhibitor 0, UBC13 inh 46*, ZTA DNA inh 1, Apaf1 inhib -21, Casp3 counter -4 and UBC13 confirm inconclusive.
Screening Clc1ccc(CCC(Cn2ccnc2)Sc2c(Cl)cccc2Cl)cc1 (centres undefined) returned PREPL inh 2, EBNA-1 inhibitor -4, UBC13 inh 48*, ZTA DNA inh -3, Apaf1 inhib 24, Casp3 counter -5 and UBC13 confirm 34.
Screening C/C(Cl)=C/CC1(CN2CCCC2=O)C(=O)NC(=O)NC1=O returned PREPL inh 7, EBNA-1 inhibitor 4, UBC13 inh 4, ZTA DNA inh 0 and Apaf1 inhib 5.
Screening CCCCn1c(N)c(C(=O)NCCN2CCOCC2)c2nc3ccccc3nc21 returned PREPL inh 14, EBNA-1 inhibitor -4, UBC13 inh -8, ZTA DNA inh -25 and Apaf1 inhib 37.
CC(C)(C)N(NC(=O)c1ccccc1)C(=O)c1ccccc1 was read as PREPL inh 8, EBNA-1 inhibitor -10, UBC13 inh -1, ZTA DNA inh 3 and Apaf1 inhib -13.
O=C(C(=O)N1CCOCC1)c1cn(Cc2ccccc2)c2ccccc12 was read as PREPL inh 43, EBNA-1 inhibitor 12, UBC13 inh 45*, ZTA DNA inh 13, Apaf1 inhib -4, Casp3 counter 0 and UBC13 confirm 37.
For Cc1ccc2c(c1)C1C[N+](C)(CC(=O)c3ccc(Cl)cc3Cl)CCC1N2C(=O)c1ccc(F)cc1 (centres undefined) the results were PREPL inh 20, UBC13 inh 47*, Apaf1 inhib 39, Casp3 counter 5 and UBC13 confirm 49*.
`NCCc1ccc(OCc2ccccc2)c(OCc2ccccc2)c1` gave PREPL inh 9, UBC13 inh 60*, ZTA DNA inh 8, Apaf1 inhib 46*, Casp3 counter 0, UBC13 confirm 59*, Apaf-1 inh conf 2 and Rh110 quench 1.
CP(=O)(O)CCCN was read as PREPL inh -3, EBNA-1 inhibitor 12, UBC13 inh -1, ZTA DNA inh 16 and Apaf1 inhib -29.
Screening Cc1ccc2[nH]c(=S)n(-c3cccnc3)c(=O)c2c1 returned PREPL inh 12, EBNA-1 inhibitor -6, UBC13 inh 50*, ZTA DNA inh -12, Apaf1 inhib -5, Casp3 counter -2 and UBC13 confirm inconclusive.
`Cc1cccc(CN2CCCC(C(=O)c3ccc(C(F)(F)F)cc3)C2)n1` (centres undefined) gave PREPL inh -8, EBNA-1 inhibitor 2, UBC13 inh 10, ZTA DNA inh -8 and Apaf1 inhib 1.
For CN1CCN(c2ccc(N)c(N3CCN(C)CC3)c2)CC1 the results were PREPL inh 4, EBNA-1 inhibitor -3, UBC13 inh 49*, ZTA DNA inh 1, Apaf1 inhib 18, Casp3 counter 1 and UBC13 confirm 78*.
`NCCNc1ccc([N+](=O)[O-])c2cccnc12` gave PREPL inh 5, EBNA-1 inhibitor -6, UBC13 inh -76, ZTA DNA inh -2 and Apaf1 inhib 9.
For CN1C2CCC1CC(OC(=O)c1ccc(Cl)cc1)C2 (centres undefined) the results were PREPL inh 2, EBNA-1 inhibitor -3, UBC13 inh 6, ZTA DNA inh -14 and Apaf1 inhib 0.

Assay outcomes (PubChem)
